Measured values as given in ChEMBL document CHEMBL3108721, “4,4'-Unsymmetrically substituted 3,3'-biphenyl alpha helical proteomimetics as potential coactivator binding inhibitors” (Bioorg Med Chem, 2014).

How the values were obtained:
[1] = target: T1, Estrogen receptor (Homo sapiens) (UniProt P03372); test: Competitive inhibition of ER-alpha (unknown origin)-GRIP1 interaction expressed in human HepG2 cells assessed as change in reporter gene activity after 40 hrs in presence of estradiol relative to control; type: cell-based; parameters: concentration or dose not given beside the values
T1 sequence (whole entry): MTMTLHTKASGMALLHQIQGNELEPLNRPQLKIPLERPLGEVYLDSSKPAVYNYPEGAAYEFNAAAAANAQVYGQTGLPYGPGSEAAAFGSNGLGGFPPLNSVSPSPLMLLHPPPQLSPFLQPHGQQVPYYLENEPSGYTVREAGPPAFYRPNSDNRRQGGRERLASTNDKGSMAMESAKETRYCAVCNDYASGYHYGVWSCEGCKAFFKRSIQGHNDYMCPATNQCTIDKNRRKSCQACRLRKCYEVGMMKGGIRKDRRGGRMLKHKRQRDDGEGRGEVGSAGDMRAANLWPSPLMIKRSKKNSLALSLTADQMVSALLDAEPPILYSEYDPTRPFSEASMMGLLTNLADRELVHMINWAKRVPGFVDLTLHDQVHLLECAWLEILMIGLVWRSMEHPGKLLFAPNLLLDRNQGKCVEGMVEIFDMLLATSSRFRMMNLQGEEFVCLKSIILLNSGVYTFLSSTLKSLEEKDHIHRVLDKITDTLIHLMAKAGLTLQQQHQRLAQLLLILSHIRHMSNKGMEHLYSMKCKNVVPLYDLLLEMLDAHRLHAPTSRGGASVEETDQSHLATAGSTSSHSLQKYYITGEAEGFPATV
Outline: (§1)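 HepG2 cells transfected with VP16-ERα, Gal4-DBD-fused GRIP1 LxxLL2 peptide and 5xGal4Luc3 reporter. […] Scored as >50% decrease or increase at <20, 20–50 or >50 μM, or <20% change. 4-hydroxytamoxifen as antagonist control. Cell death and precipitation flagged.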

[2] = target: T1, Estrogen receptor (Homo sapiens); test: Inhibition of ER-alpha (unknown origin) transcriptional activity expressed in ER-negative human SKBR3 cells coexpressing ERE assessed as change in reporter gene activity after 40 hrs in presence of estradiol relative to control; type: cell-based; parameters: concentration or dose not given beside the values; conditions: SK-BR-3
Outline: (§2)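 ER-negative SKBR3 cells cotransfected with 3xERE-TATA-luciferase, RST7-ERα and pCMV-β-gal for normalization. […] Scored as >50% decrease or increase at <20, 20–50 or >50 μM, or <20% change. 4-hydroxytamoxifen as antagonist control. Cell death above 50 μM flagged.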

[3] = target: T1, Estrogen receptor (Homo sapiens); test: Inhibition of ER-alpha (unknown origin) transcriptional activity expressed in ER-negative human SKBR3 cells coexpressing ERE assessed as increase in reporter gene activity at >50 uM after 40 hrs relative to control; type: cell-based; parameters: scale not given: the % may be the effect or the level left; conditions: SK-BR-3; outline: as §2
[4] = target: T1, Estrogen receptor (Homo sapiens); test: Competitive inhibition of ER-alpha (unknown origin)-GRIP1 interaction expressed in human HepG2 cells assessed as increase in reporter gene activity at >50 uM after 40 hrs relative to control; type: cell-based; parameters: scale not given: the % may be the effect or the level left; outline: as §1
[5] = target: T1, Estrogen receptor (Homo sapiens); test: Competitive inhibition of ER-alpha (unknown origin)-GRIP1 interaction expressed in human HepG2 cells assessed as decrease in reporter gene activity at less than 20 uM after 40 hrs relative to control; parameters: scale not given: the % may be the effect or the level left
[6] = target: T1, Estrogen receptor (Homo sapiens); test: Inhibition of ER-alpha (unknown origin) transcriptional activity expressed in ER-negative human SKBR3 cells coexpressing ERE assessed as increase in reporter gene activity at 20 to 50 uM after 40 hrs relative to control; type: cell-based; parameters: scale not given: the % may be the effect or the level left; conditions: SK-BR-3; outline: as §2
[7] = target: T1, Estrogen receptor (Homo sapiens); test: Competitive inhibition of ER-alpha (unknown origin)-GRIP1 interaction expressed in human HepG2 cells assessed as change in reporter gene activity after 40 hrs relative to control; type: cell-based; parameters: concentration or dose not given beside the values; outline: as §1
[8] = target: T1, Estrogen receptor (Homo sapiens); test: Inhibition of ER-alpha (unknown origin) transcriptional activity expressed in ER-negative human SKBR3 cells coexpressing ERE assessed as increase in reporter gene activity at <20 uM after 40 hrs relative to control; type: cell-based; parameters: scale not given: the % may be the effect or the level left; conditions: SK-BR-3; outline: as §2
[9] = target: T1, Estrogen receptor (Homo sapiens); test: Inhibition of ER-alpha (unknown origin) transcriptional activity expressed in ER-negative human SKBR3 cells coexpressing ERE assessed as change in reporter gene activity after 40 hrs relative to control; type: cell-based; parameters: concentration or dose not given beside the values; conditions: SK-BR-3; outline: as §2
HepG2 [10] = test: Cytotoxicity against human HepG2 cells expressing ER-alpha coexpressing GRIP1 assessed as cell death at >50 uM; type: cell-based; outline: as §1
HepG2 [11] = test: Cytotoxicity against human HepG2 cells expressing ER-alpha coexpressing GRIP1 assessed as cell death at >50 uM in presence of estradiol; type: cell-based; outline: as §1
[12] = target: T1, Estrogen receptor (Homo sapiens); test: Competitive inhibition of ER-alpha (unknown origin)-GRIP1 interaction expressed in human HepG2 cells assessed as increase in reporter gene activity at <20 uM after 40 hrs relative to control; type: cell-based; parameters: scale not given: the % may be the effect or the level left; outline: as §1
[13] = target: T1, Estrogen receptor (Homo sapiens); test: Competitive inhibition of ER-alpha (unknown origin)-GRIP1 interaction expressed in human HepG2 cells assessed as increase in reporter gene activity at <20 uM after 40 hrs in presence of estradiol relative to control; type: cell-based; parameters: scale not given: the % may be the effect or the level left; outline: as §1
[14] = target: T1, Estrogen receptor (Homo sapiens); test: Competitive inhibition of ER-alpha (unknown origin)-GRIP1 interaction expressed in human HepG2 cells assessed as decrease in reporter gene activity at 20 to 50 uM after 40 hrs in presence of estradiol relative to control; type: cell-based; parameters: scale not given: the % may be the effect or the level left; outline: as §1
[15] = target: T1, Estrogen receptor (Homo sapiens); test: Competitive inhibition of ER-alpha (unknown origin)-GRIP1 interaction expressed in human HepG2 cells assessed as decrease in reporter gene activity at 20 to 50 uM after 40 hrs relative to control; type: cell-based; parameters: scale not given: the % may be the effect or the level left; outline: as §1
[16] = Cytotoxicity against ER-negative human SKBR3 cells expressing ER-alpha coexpressing ERE assessed as cell death at >50 uM in presence of estradiol; type: cell-based; conditions: sk-br-3; outline: as §2
[17] = target: T1, Estrogen receptor (Homo sapiens); test: Competitive inhibition of ER-alpha (unknown origin)-GRIP1 interaction expressed in human HepG2 cells assessed as decrease in reporter gene activity at >50 uM after 40 hrs in presence of estradiol relative to control; type: cell-based; parameters: scale not given: the % may be the effect or the level left; outline: as §1
[18] = Cytotoxicity against ER-negative human SKBR3 cells expressing ER-alpha coexpressing ERE assessed as cell death at >50 uM; type: cell-based; conditions: sk-br-3; outline: as §2
[19] = target: T1, Estrogen receptor (Homo sapiens); test: Competitive inhibition of ER-alpha (unknown origin)-GRIP1 interaction expressed in human HepG2 cells assessed as decrease in reporter gene activity at <20 uM after 40 hrs relative to control; type: cell-based; parameters: scale not given: the % may be the effect or the level left; outline: as §1
[20] = target: T1, Estrogen receptor (Homo sapiens); test: Competitive inhibition of ER-alpha (unknown origin)-GRIP1 interaction expressed in human HepG2 cells assessed as decrease in reporter gene activity at <20 uM after 40 hrs in presence of estradiol relative to control; type: cell-based; parameters: scale not given: the % may be the effect or the level left; outline: as §1
[21] = target: T1, Estrogen receptor (Homo sapiens); test: Inhibition of ER-alpha (unknown origin) transcriptional activity expressed in ER-negative human SKBR3 cells coexpressing ERE assessed as decrease in reporter gene activity at <20 uM after 40 hrs in presence of estradiol relative to control; type: cell-based; parameters: scale not given: the % may be the effect or the level left; conditions: SK-BR-3; outline: as §2
[22] = target: T1, Estrogen receptor (Homo sapiens); test: Inhibition of ER-alpha (unknown origin) transcriptional activity expressed in ER-negative human SKBR3 cells coexpressing ERE assessed as decrease in reporter gene activity at <20 uM after 40 hrs relative to control; type: cell-based; parameters: scale not given: the % may be the effect or the level left; conditions: SK-BR-3; outline: as §2
Estrogen receptor = target: T2, Estrogen receptor (Homo sapiens, UniProt P03372); test: Competitive inhibition of ER-alpha (unknown origin) ligand binding pocket expressed in ER-negative human SKBR3 cells coexpressing ERE using estradiol as substrate; type: cell-based, SK-BR-3
T2 sequence (P03372 whole entry): T1 sequence (whole entry)
Outline: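 SKBR3 (ER-negative breast cancer) cells were transfected with RST7–ERα, a 3xERE-TATA-luciferase reporter and a pCMV-β-gal normalization control. […] Cells were incubated 40 h, then luciferase reporter activity was read.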

Compound | Activity [1] [%] | Activity [2] [%] | Activity [7] [%] | Activity [8] [%] | further results
CCCCCCCc1cc(-c2ccc(OCC(=O)OCC)cc2)ccc1OCCN(C)C | < 20 | < 20 | – | – | Activity [3]: > 50%; Activity [4]: > 50%
CCOC(=O)COc1ccc(-c2ccc(OCCN(C)C)c(CC3CCCCC3)c2)cc1 | < 20 | < 20 | – | – | Activity [5]: > 50%; Activity [6]: > 50%
CCOC(=O)COc1ccc(-c2ccc(OCCN(C)C)c(Cc3ccc(-c4ccccc4)cc3)c2)cc1Cc1ccc(-c2ccccc2)cc1 | < 20 | < 20 | < 20 | – | Activity [6]: > 50%
CCOC(=O)COc1ccc(-c2ccc(O)c(Cc3ccc(-c4ccccc4)cc3)c2)cc1Cc1ccc(-c2ccccc2)cc1 | < 20 | < 20 | < 20 | > 50 | –
CCCCCCCc1cc(-c2ccc(OCC(=O)OCC)c(CCCCCCC)c2)ccc1O | < 20 | < 20 | < 20 | – | Activity [9]: < 20%
CCOC(=O)COc1ccc(-c2ccc(O)c(Cc3ccc4ccccc4c3)c2)cc1 | < 20 | < 20 | – | – | Activity [6]: > 50%; Activity (HepG2 [10]): Toxic; Activity (HepG2 [11]): Toxic; Activity [4]: > 50%
CCOC(=O)COc1ccc(-c2ccc(OCCN(C)C)c(Cc3ccc4ccccc4c3)c2)cc1 | – | < 20 | – | > 50 | Activity [12]: > 50%; Activity [13]: > 50%
CCOC(=O)COc1ccc(-c2ccc(O)c(Cc3ccc(-c4ccccc4)cc3)c2)cc1 | – | < 20 | – | – | Activity [14]: > 50%; Activity [9]: < 20%; Activity [15]: > 50%
CCOC(=O)COc1ccc(-c2ccc(O)cc2)cc1CC1CCCCC1 | < 20 | < 20 | < 20 | > 50 | –
CCOC(=O)COc1ccc(-c2ccc(O)c(CC3CCCCC3)c2)cc1CC1CCCCC1 | < 20 | < 20 | < 20 | – | Activity [9]: < 20%; Activity (HepG2 [10]): Toxic; Activity (HepG2 [11]): Toxic
CCOC(=O)COc1ccc(-c2ccc(O)c(CC3CCCCC3)c2)cc1 | – | < 20 | < 20 | > 50 | Activity [16]: Toxic; Activity [17]: > 50%; Activity [18]: Toxic
CCOC(=O)COc1ccc(-c2ccc(OCCN(C)C)c(Cc3ccc(-c4ccccc4)cc3)c2)cc1 | – | – | – | – | Activity [19]: > 50%; Activity [20]: > 50%; Activity (HepG2 [10]): Toxic; Activity [21]: > 50%; Activity (HepG2 [11]): Toxic; Activity [22]: > 50%; IC50 (Estrogen receptor): 3.1 µM
